In ChEMBL document CHEMBL5705905, “Pharmacological targeting of kinases MST1 and MST2 augments tissue repair and regeneration” (Sci Transl Med, 2016):
Calls of active or inactive are those of the source. No cut-off for these calls is given here.

Assays:
[1] = tested on: Tyrosine-protein kinase ABL1 (Homo sapiens), P00519 [T315I]; assay: Inhibition of ABL1 T315I mutant (unknown origin) assessed as remaining activity at 1 uM by Kinome scan method relative to control
How it was run: (§1)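 Active-site-dependent competition-binding (KINOMEscan) panel of 468 kinases, test compound at 1 μM (from a 10 mM DMSO stock). Read-out is ctrl% = (test signal − positive control signal)/(negative control signal − positive control signal) × 100. DMSO is the negative control (100%) and a control compound is the positive control (0%). Lower ctrl% means tighter binding.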

HepG2 = assay: Induction of apoptosis in human HepG2 cells overexpressing MST2 assessed as viable cells at 3 uM by annexinV staining (Rvb =84.2 %); assay type: functional; details: read-out: Activity
[2] = target: Membrane-associated tyrosine- and threonine-specific cdc2-inhibitory kinase (Homo sapiens) (UniProt Q99640); assay: Inhibition of PKMYT1 (unknown origin) assessed as remaining activity at 1 uM by Kinome scan method relative to control
Mus musculus = assay: In vivo inhibition of MST1/2 in wild-type Mst1fl/fl Mst2fl/fl mouse assessed as decrease in MOB1 phosphorylation level at 1 mg/kg, ip administrated daily for 7 days by immunoblot analysis; assay type: functional, organism-based; details: Liver, time 7.0 day
[3] = target: Serine/threonine-protein kinase 3 (Homo sapiens, UniProt Q13188, Y101F)
[4] = target: Serine/threonine-protein kinase Nek9 (Homo sapiens) (UniProt Q8TD19); assay: Inhibition of NEK9 (unknown origin) assessed as remaining activity at 1 uM by Kinome scan method relative to control
[5] = target: Dual specificity protein kinase CLK3 (Homo sapiens) (UniProt P49761); assay: Inhibition of CLK3 (unknown origin) assessed as remaining activity at 1 uM by Kinome scan method relative to control
How it was run: (§2)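 Active-site-dependent competition-binding profiling (KINOMEscan) at 1 μM against a 468-kinase panel; compound supplied from a 10 mM DMSO stock. Read-out is ctrl% = (test signal − positive control signal)/(negative control signal − positive control signal) × 100. DMSO is the negative control (100%) and a control compound the positive control (0%). Lower ctrl% means tighter binding.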

[6] = target: Serine/threonine-protein kinase SBK1 (Homo sapiens) (UniProt Q52WX2); assay: Inhibition of SBK1 (unknown origin) assessed as remaining activity at 1 uM by Kinome scan method relative to control
[7] = target: G protein-coupled receptor kinase 4 (Homo sapiens) (UniProt P32298); assay: Inhibition of GRK4 (unknown origin) assessed as remaining activity at 1 uM by Kinome scan method relative to control
Sequence of G protein-coupled receptor kinase 4 (Homo sapiens) (P32298 whole entry, looked up): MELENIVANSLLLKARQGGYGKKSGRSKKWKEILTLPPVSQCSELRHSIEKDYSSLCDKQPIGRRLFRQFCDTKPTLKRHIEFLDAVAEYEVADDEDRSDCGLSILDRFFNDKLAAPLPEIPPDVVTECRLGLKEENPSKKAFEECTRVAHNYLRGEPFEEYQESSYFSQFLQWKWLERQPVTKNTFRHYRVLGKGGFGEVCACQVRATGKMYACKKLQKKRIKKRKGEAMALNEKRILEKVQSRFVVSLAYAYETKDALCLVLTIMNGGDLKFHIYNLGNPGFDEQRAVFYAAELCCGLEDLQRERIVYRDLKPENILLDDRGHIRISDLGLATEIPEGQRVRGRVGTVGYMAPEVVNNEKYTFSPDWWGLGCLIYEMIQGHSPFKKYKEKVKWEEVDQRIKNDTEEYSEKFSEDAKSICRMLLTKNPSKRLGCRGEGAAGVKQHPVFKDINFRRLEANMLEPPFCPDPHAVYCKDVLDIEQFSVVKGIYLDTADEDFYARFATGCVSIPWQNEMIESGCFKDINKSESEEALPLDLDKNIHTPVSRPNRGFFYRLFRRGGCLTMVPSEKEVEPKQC

[8] = target: MAP/microtubule affinity-regulating kinase 3 (Homo sapiens) (UniProt P27448); assay: Inhibition of MARK3 (unknown origin) assessed as remaining activity at 1 uM by Kinome scan method relative to control
Sequence of MAP/microtubule affinity-regulating kinase 3 (Homo sapiens) (P27448 whole entry, looked up): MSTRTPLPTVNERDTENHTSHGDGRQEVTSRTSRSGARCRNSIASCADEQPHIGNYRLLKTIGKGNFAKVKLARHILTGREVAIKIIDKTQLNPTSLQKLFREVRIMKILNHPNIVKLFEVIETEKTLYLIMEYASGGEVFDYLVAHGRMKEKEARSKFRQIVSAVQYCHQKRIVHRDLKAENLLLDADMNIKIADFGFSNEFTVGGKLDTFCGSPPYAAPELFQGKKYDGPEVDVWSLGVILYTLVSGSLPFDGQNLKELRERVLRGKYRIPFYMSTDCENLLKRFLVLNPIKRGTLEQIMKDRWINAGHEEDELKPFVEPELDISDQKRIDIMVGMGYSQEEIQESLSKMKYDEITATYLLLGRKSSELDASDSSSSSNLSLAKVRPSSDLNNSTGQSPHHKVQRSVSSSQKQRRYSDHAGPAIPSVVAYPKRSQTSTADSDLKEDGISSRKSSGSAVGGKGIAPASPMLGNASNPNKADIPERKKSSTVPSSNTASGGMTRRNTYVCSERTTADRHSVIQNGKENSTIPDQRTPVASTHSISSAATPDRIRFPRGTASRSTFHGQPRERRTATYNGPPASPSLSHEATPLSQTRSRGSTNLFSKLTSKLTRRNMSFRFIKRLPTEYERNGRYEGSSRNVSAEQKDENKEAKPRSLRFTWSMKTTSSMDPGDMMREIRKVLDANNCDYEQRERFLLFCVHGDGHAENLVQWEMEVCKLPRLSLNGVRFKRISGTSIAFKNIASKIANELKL

[9] = target: Dual specificity protein kinase CLK4 (Homo sapiens) (UniProt Q9HAZ1); assay: Inhibition of CLK4 (unknown origin) assessed as remaining activity at 1 uM by Kinome scan method relative to control; how it was run: as §2
[10] = target: 1-phosphatidylinositol 3-phosphate 5-kinase (Homo sapiens) (UniProt Q9Y2I7); assay: Inhibition of PIKFYVE (unknown origin) assessed as remaining activity at 1 uM by Kinome scan method relative to control
[11] = target: Activin receptor type-1 (Homo sapiens) (UniProt Q04771); assay: Inhibition of ACVR1 (unknown origin) assessed as remaining activity at 1 uM by Kinome scan method relative to control; how it was run: as §1
[12] = target: Serine/threonine-protein kinase B-raf (Homo sapiens) (UniProt P15056); assay: Inhibition of BRAF (unknown origin) assessed as remaining activity at 1 uM by Kinome scan method relative to control; how it was run: as §1
[13] = target: Ephrin type-A receptor 5 (Homo sapiens) (UniProt P54756); assay: Inhibition of EPHA5 (unknown origin) assessed as remaining activity at 1 uM by Kinome scan method relative to control
[14] = target: Cyclin-dependent kinase-like 5 (Homo sapiens) (UniProt O76039); assay: Inhibition of CDKL5 (unknown origin) assessed as remaining activity at 1 uM by Kinome scan method relative to control; how it was run: as §2
Sequence of Cyclin-dependent kinase-like 5 (Homo sapiens) (O76039 whole entry): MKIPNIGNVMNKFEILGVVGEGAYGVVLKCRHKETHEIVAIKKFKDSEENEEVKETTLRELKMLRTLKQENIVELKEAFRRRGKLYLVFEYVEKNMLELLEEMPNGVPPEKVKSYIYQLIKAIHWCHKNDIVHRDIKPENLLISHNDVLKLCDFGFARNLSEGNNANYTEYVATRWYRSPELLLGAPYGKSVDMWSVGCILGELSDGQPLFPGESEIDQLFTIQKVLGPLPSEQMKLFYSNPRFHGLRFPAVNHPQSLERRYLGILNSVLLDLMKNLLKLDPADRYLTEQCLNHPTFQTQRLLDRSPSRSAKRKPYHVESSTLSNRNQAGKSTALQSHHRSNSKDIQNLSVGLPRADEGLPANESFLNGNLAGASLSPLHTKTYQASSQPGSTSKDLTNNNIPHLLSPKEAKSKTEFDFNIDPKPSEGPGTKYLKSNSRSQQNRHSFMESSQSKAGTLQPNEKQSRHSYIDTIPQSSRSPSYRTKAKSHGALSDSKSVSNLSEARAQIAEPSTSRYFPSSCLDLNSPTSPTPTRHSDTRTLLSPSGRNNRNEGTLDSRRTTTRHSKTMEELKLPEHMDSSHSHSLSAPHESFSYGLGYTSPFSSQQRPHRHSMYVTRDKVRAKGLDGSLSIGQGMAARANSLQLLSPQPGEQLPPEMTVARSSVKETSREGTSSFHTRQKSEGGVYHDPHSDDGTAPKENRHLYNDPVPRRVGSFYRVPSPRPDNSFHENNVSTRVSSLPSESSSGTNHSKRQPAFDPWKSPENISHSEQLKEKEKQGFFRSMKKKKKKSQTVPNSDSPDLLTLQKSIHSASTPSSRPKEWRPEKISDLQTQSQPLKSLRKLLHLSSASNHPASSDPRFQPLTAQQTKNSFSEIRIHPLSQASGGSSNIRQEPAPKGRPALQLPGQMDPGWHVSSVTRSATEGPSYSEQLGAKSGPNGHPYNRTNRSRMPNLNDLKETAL

[15] = target: Muscle, skeletal receptor tyrosine-protein kinase (Homo sapiens) (UniProt O15146); assay: Inhibition of MUSK (unknown origin) assessed as remaining activity at 1 uM by Kinome scan method relative to control
Sequence of Muscle, skeletal receptor tyrosine-protein kinase (Homo sapiens) (O15146 whole entry): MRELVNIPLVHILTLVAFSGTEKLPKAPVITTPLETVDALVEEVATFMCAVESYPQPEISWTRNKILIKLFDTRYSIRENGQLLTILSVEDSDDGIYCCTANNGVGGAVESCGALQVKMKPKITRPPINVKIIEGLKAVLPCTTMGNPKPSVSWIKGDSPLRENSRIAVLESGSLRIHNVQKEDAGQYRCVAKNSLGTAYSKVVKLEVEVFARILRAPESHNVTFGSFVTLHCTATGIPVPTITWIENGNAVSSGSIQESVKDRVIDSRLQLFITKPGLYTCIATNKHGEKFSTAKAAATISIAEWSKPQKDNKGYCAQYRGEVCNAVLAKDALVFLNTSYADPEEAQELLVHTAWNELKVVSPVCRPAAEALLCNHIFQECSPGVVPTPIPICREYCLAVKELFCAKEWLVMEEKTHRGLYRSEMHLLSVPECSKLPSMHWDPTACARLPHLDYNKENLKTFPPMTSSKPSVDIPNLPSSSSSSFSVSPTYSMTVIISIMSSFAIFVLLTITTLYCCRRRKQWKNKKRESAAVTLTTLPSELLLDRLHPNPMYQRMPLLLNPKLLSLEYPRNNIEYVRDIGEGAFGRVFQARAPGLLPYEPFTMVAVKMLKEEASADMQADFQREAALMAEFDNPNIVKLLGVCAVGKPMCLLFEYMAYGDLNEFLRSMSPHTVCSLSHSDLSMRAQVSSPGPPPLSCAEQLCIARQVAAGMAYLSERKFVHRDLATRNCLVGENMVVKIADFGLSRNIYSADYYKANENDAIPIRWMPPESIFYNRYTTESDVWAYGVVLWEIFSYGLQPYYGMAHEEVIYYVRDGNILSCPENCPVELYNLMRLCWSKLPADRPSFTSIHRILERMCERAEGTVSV

[16] = target: Mitogen-activated protein kinase 11 (Homo sapiens) (UniProt Q15759); assay: Inhibition of P38beta (unknown origin) assessed as remaining activity at 1 uM by Kinome scan method relative to control
[17] = target: Serine/threonine-protein kinase RIO3 (Homo sapiens) (UniProt O14730); assay: Inhibition of RIOK3 (unknown origin) assessed as remaining activity at 1 uM by Kinome scan method relative to control
[18] = target: Mitogen-activated protein kinase 1 (Homo sapiens) (UniProt P28482); assay: Inhibition of ERK2 (unknown origin) assessed as remaining activity at 1 uM by Kinome scan method relative to control
[19] = target: Leucine-rich repeat serine/threonine-protein kinase 2 (Homo sapiens) (UniProt Q5S007); assay: Inhibition of LRRK2 (unknown origin) assessed as remaining activity at 1 uM by Kinome scan method relative to control
[20] = target: Vascular endothelial growth factor receptor 2 (Homo sapiens) (UniProt P35968); assay: Inhibition of VEGFR2 (unknown origin) assessed as remaining activity at 1 uM by Kinome scan method relative to control
[21] = tested on: Tyrosine-protein kinase ABL1 (Homo sapiens), P00519 [F317L]; assay: Inhibition of phosphorylated ABL1 F317L mutant (unknown origin) assessed as remaining activity at 1 uM by Kinome scan method relative to control
[22] = target: Receptor tyrosine-protein kinase erbB-4 (Homo sapiens) (UniProt Q15303); assay: Inhibition of ERBB4 (unknown origin) assessed as remaining activity at 1 uM by Kinome scan method relative to control
Sequence of Receptor tyrosine-protein kinase erbB-4 (Homo sapiens) (Q15303 whole entry): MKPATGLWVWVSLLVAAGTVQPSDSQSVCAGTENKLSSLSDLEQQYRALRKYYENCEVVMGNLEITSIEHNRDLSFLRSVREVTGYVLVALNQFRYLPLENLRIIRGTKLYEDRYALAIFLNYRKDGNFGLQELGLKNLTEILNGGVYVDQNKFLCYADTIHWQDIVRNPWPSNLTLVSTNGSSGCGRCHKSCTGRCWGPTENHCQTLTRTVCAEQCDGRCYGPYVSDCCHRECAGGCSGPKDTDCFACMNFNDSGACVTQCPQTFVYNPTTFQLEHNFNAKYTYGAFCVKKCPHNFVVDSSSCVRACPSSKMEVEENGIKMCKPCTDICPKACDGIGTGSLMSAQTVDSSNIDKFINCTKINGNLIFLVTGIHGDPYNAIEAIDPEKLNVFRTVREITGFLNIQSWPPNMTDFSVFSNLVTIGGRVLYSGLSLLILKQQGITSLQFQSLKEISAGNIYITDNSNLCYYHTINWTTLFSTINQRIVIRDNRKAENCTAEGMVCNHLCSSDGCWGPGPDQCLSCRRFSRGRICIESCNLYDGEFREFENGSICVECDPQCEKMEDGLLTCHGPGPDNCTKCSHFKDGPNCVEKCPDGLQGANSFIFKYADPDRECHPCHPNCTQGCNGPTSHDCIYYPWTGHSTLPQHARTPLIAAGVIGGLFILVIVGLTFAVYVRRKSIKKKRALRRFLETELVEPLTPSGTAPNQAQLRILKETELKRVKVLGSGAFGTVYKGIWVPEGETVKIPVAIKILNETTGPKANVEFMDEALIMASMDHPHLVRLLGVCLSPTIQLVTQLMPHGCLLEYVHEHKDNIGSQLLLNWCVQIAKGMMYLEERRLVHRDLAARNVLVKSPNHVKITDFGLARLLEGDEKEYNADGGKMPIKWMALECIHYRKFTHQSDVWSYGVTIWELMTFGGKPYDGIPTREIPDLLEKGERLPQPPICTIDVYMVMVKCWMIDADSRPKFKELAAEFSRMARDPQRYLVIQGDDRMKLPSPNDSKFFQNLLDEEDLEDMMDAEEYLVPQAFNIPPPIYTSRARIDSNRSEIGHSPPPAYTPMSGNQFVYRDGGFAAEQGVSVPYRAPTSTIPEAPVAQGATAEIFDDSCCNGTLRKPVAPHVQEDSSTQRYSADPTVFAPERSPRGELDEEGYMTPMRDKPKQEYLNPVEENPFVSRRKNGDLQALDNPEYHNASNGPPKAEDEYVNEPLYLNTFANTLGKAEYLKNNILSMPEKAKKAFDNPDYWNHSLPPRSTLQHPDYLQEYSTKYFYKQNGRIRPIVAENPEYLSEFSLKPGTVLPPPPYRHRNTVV

[23] = target: Cytoplasmic tyrosine-protein kinase BMX (Homo sapiens) (UniProt P51813); assay: Inhibition of BMX (unknown origin) assessed as remaining activity at 1 uM by Kinome scan method relative to control; how it was run: as §1
[24] = target: Myotonin-protein kinase (Homo sapiens) (UniProt Q09013); assay: Inhibition of DMPK (unknown origin) assessed as remaining activity at 1 uM by Kinome scan method relative to control
Sequence of Myotonin-protein kinase (Homo sapiens) (Q09013 whole entry): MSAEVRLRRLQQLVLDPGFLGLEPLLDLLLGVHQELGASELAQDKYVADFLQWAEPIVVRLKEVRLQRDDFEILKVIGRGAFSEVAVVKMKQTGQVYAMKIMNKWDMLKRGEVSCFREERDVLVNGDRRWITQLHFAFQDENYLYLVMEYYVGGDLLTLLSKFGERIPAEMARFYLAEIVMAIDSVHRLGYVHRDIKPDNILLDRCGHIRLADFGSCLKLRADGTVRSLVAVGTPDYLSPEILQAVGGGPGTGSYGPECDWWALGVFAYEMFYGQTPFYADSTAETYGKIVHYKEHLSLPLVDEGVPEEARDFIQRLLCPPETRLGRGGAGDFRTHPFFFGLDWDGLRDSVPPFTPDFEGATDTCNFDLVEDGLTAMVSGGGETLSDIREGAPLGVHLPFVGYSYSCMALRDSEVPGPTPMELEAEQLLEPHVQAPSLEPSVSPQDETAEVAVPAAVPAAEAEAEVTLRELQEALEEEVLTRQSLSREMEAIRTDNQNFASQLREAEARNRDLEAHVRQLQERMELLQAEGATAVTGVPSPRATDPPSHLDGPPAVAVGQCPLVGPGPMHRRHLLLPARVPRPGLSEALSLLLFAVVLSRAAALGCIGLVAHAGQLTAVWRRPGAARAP

[25] = target: Myosin light chain kinase family member 4 (Homo sapiens) (UniProt Q86YV6); assay: Inhibition of MYLK4 (unknown origin) assessed as remaining activity at 1 uM by Kinome scan method relative to control
How it was run: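 KINOMEscan active-site competition binding assay at 1 μM against 468 kinases. Ctrl% = (test − positive control)/(negative control DMSO − positive control) × 100; lower values mean tighter binding.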

[26] = tested on: Proto-oncogene tyrosine-protein kinase receptor Ret (Homo sapiens), P07949 [M918T]; assay: Inhibition of RET M918T (unknown origin) assessed as remaining activity at 1 uM by Kinome scan method relative to control

CN1C(=O)c2sccc2N(C)c2nc(Nc3ccc(S(N)(=O)=O)cc3)ncc21
Activity [1]: 15%
viability at 3 µM (HepG2): 93.1%
Activity [2]: 100%
inhibition (Mus musculus): Active
IC50 [3]: 361 nM
Activity [4]: 94%
Activity [5]: 85%
Activity [6]: 42%
Activity [7]: 99%
Activity [8]: 98%
Activity [9]: 100%
Activity [10]: 64%
Activity [11]: 91%
Activity [12]: 100%
Activity [13]: 100%
Activity [14]: 85%
Activity [15]: 100%
Activity [16]: 83%
Activity [17]: 100%
Activity [18]: 100%
Activity [19]: 37%
Activity [20]: 100%
Activity [21]: 14%
Activity [22]: 79%
Activity [23]: 90%
Activity [24]: 100%
Activity [25]: 89%
Activity [26]: 78%
